According to ChEMBL document CHEMBL1133543, “Effect of ring fluorination on the pharmacology of hallucinogenic tryptamines” (J Med Chem, 2000):

What was measured:
[1] = biological target: T1, 5-hydroxytryptamine receptor 1A (Rattus norvegicus) (UniProt P19327); assay: Evaluated for the 5-hydroxytryptamine 1A receptor agonist activity in LY-293284 trained rats; type: functional
T1 sequence (whole entry): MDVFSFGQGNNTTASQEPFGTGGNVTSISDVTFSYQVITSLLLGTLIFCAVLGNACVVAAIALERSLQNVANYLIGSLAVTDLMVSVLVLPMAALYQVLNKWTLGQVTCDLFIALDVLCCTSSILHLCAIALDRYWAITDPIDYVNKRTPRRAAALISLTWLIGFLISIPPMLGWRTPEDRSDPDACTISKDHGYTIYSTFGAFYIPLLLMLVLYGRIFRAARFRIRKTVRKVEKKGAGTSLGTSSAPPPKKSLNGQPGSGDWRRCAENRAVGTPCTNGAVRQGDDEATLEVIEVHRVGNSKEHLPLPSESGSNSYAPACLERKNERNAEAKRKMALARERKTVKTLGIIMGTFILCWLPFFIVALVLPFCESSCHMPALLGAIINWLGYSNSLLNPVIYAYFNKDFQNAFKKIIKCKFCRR
Outline: (§1)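 Rats trained (FR50, 15-min sessions) to discriminate ip training drug from saline: LSD 0.08 mg/kg (186 nmol/kg), DOI 0.4 mg/kg (1.12 µmol/kg) or LY293284 0.025 mg/kg (75 nmol/kg), in 0.9% saline. Test drugs given ip 30 min (or 15 min) before extinction sessions. At least three doses, at least eight rats per dose. Scored quantally as %SDL. ED50 and 95% CI by Litchfield–Wilcoxon.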

[2] = biological target: T2, 5-hydroxytryptamine receptor 1A (Homo sapiens, UniProt P08908); assay: Evaluated for the binding constant at [3H]8-OH-DPAT-labeled human 5-hydroxytryptamine 1A receptor
T2 sequence (P08908 whole entry): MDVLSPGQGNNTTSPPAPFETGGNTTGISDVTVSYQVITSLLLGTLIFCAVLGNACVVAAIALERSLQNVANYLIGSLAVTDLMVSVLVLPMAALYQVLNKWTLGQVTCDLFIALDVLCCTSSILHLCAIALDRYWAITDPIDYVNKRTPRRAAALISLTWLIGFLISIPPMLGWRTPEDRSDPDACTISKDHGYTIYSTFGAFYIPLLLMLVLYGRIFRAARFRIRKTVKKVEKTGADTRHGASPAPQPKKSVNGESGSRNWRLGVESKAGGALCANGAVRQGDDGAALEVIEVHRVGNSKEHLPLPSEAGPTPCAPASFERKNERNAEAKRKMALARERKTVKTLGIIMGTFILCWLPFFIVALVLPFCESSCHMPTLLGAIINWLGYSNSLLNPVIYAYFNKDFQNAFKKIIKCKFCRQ

[3] = biological target: T3, 5-hydroxytryptamine receptor 2A (Rattus norvegicus, UniProt P14842); assay: Evaluated for the effective concentration at [125I]-DOI-labeled rat 5-hydroxytryptamine 2A receptor
T3 sequence (P14842 whole entry): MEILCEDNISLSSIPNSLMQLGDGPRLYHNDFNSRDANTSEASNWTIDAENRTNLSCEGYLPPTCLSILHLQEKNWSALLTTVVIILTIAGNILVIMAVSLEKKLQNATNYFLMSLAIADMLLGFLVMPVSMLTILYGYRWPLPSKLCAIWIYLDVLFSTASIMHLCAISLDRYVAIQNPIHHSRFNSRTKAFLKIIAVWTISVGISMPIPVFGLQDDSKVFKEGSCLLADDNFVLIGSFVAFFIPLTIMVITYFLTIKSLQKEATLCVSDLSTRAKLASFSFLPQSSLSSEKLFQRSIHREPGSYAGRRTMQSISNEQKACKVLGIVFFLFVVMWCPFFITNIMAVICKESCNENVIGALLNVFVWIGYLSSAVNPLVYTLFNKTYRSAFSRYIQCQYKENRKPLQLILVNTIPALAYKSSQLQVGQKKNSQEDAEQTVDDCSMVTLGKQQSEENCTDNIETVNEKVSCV

[4] = biological target: 5-hydroxytryptamine receptor 2A (Rattus norvegicus) (UniProt P14842); assay: Intrinsic activity was determined at 5-hydroxytryptamine 2A receptor which is percentage response given compared with the response produced by 10 uM serotonin.
Sequence of 5-hydroxytryptamine receptor 2A (Rattus norvegicus) (P14842 whole entry): as above
Outline: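 Cells were pretreated 15 min with 10 µM pargyline and 10 mM LiCl, then exposed to agonist for 30 min at 37 °C. Inositol phosphates were separated on Dowex-1 and counted. EC50 was taken for PI turnover. Intrinsic activity is the response relative to 10 µM serotonin. Repeated 3-4 times.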

[5] = biological target: T3, 5-hydroxytryptamine receptor 2A; assay: Evaluated for the binding constant at [125I]-DOI-labeled rat 5-hydroxytryptamine 2A receptor
Outline: (§2)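 Competition binding with membranes from harvested cells. Rat 5-HT2A or 5-HT2C receptors were expressed in NIH3T3 cells and labelled with 0.20 nM [125I]DOI. […] Buffer was 50 mM Tris, 0.5 mM EDTA, 10 mM MgCl2, pH 7.4. Incubation ran 60 min at 25 °C, then filtration and counting. Ten concentrations were run in duplicate, n = 3-5. Ki was obtained by Cheng–Prusoff.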

[6] = biological target: T4, 5-hydroxytryptamine receptor 2C (Rattus norvegicus, UniProt P08909); assay: Evaluated for the binding constant at [125I]-DOI-labeled rat 5-hydroxytryptamine 2C receptor; outline: as §2
T4 sequence (P08909 whole entry): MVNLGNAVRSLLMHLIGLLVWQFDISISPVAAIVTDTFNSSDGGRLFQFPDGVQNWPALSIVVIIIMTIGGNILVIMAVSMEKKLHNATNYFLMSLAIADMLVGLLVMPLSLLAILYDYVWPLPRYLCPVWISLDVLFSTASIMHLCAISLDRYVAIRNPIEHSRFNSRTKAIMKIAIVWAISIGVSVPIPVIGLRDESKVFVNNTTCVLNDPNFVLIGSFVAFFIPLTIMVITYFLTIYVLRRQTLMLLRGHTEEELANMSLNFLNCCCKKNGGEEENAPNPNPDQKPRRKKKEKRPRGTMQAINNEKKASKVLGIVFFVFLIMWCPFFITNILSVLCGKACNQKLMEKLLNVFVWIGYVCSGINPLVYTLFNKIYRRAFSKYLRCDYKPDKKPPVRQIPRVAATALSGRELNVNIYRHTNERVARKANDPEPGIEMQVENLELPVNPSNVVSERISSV

Rattus norvegicus [7] = assay: Maximum percentage of DOI-trained rats responding on the training drug lever at 4 umol/kg; type: functional; outline: as §1
Rattus norvegicus [8] = organism: Rattus norvegicus; assay: Evaluated in the two-lever drug discrimination assay in LSD trained rats to assess hallucinogenic-like activity (95% confidence intervals); type: functional; outline: as §1
[9] = biological target: T2, 5-hydroxytryptamine receptor 1A; assay: EC50 for inhibition of 50 uM forskolin-stimulated cAMP accumulation against 5-hydroxytryptamine 1A receptor; type: functional
Rattus norvegicus [10] = assay: Maximum percentage of DOI-trained rats responding on the training drug lever at 1 umol/kg; type: functional; outline: as §1
Rattus norvegicus [11] = assay: Maximum percentage of LSD-trained rats responding on the training drug lever at 2 umol/kg; type: functional; outline: as §1
Rattus norvegicus [12] = organism: Rattus norvegicus; assay: Evaluated in the two-lever drug discrimination assay in DOI trained rats to assess hallucinogenic-like activity (95% confidence intervals); type: functional; outline: as §1
[13] = biological target: T2, 5-hydroxytryptamine receptor 1A; assay: Evaluated for the binding constant at [3H]8-OH-DPAT-labeled human 5-hydroxytryptamine 1A receptor receptor
Rattus norvegicus [14] = assay: Maximum percentage of LSD-trained rats responding on the training drug lever at 8 umol/kg; type: functional; outline: as §1
Rattus norvegicus [15] = assay: Maximum percentage of DOI-trained rats responding on the training drug lever at 8 umol/kg; type: functional; outline: as §1

| SMILES | Ki [2] | EC50 [3] | Intrinsic activity [4] | Ki [5] | Ki [6] | ED50 (Rattus norvegicus [8]) | EC50 [9] | other results |
| --- | --- | --- | --- | --- | --- | --- | --- | --- |
| CCCN(CCC)C1CCc2cccc(O)c2C1 (centres undefined) | – | – | – | – | – | – | – | ED50 [1]: 0.099 µmol/kg |
| COc1cc2c(CCN(C)C)c[nH]c2cc1F | 84.5 nM | 7.9 µM | 110% | 33 nM | 19 nM | 4.72 µmol/kg | – | ED50 (Rattus norvegicus [7]): 50 µmol/kg |
| COc1ccc2[nH]cc(CCN(C)C)c2c1F | – | 18.1 µM | 88% | 122 nM | 55 nM | – | 0.93 nM | ED50 [1]: 0.17 µmol/kg; ED50 (Rattus norvegicus [10]): 66 µmol/kg; ED50 (Rattus norvegicus [11]): 22 µmol/kg |
| CCN(CC)C(=O)[C@@H]1C=C2c3cccc4[nH]cc(c34)C[C@H]2N(C)C1 [LYSERGIDE] | – | – | – | – | – | 0.037 µmol/kg | – | ED50 (Rattus norvegicus [12]): 0.014 µmol/kg |
| CCCN(CCC)C1Cc2c[nH]c3ccc(C(C)=O)c(c23)C1 (centres undefined) [LY-293284] | – | – | – | – | – | – | 0.13 nM | ED50 [1]: 0.031 µmol/kg |
| CN(C)CCc1c[nH]c2cc(F)cc(O)c12 | 114 nM | 2.6 µM | 85% | – | 7.4 nM | – | – | – |
| CCN(CC)CCc1c[nH]c2ccc(OC)cc12 | 1.7 nM | 2.39 µM | 99% | 42 nM | 16 nM | 1.49 µmol/kg | 22 nM | – |
| CCN(CC)CCc1c[nH]c2ccccc12 | 47 nM | 5.37 µM | 82% | 133 nM | 104 nM | 2.53 µmol/kg | 680 nM | – |
| CN(C)CCc1c[nH]c2c(F)ccc(O)c12 | – | 4.92 µM | 76% | 13 nM | 5.4 nM | – | – | Ki [13]: 120 nM; ED50 (Rattus norvegicus [14]): 63 µmol/kg |
| CCN(CC)CCc1c[nH]c2cc(F)ccc12 | 256 nM | 33.9 µM | 63% | 145 nM | 210 nM | – | 3700 nM | ED50 (Rattus norvegicus [14]): 40 µmol/kg; ED50 (Rattus norvegicus [15]): 33 µmol/kg |
| COc1cc(CC(C)N)c(OC)cc1I (centres undefined) | – | – | – | – | – | 0.27 µmol/kg | – | ED50 (Rattus norvegicus [12]): 0.3 µmol/kg |
